# Results reported in ChEMBL document CHEMBL1135197, “The synthesis and biological evaluation of a series of potent dual inhibitors of farnesyl and geranyl-Geranyl protein transferases” (Bioorg Med Chem Lett, 2002).
# “And” between values parts separate entries of the source, which are not always exact repeats. Equal entries are not always repeated.
# Assays:
# [1] = target: T1, Protein farnesyltransferase (Homo sapiens, UniProt P49354+P49356); assay: Inhibitor of Farnesyl protein transferase (FTPase) required to reduce radiolabel [1-3H] incorporation by 50%; assay type: protein-complex assay
# Outline: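 Purified recombinant FPTase transfers [1-3H]FPP onto a recombinant protein substrate carrying the K-ras C-terminus. IC50 is the inhibitor concentration that lowers radiolabel incorporation by 50% relative to uninhibited controls. Values are the mean of at least two determinations.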
# [2] = target: T1, Protein farnesyltransferase; assay: The concentration required to displace 50% of a highly potent radiolabeled FPTase inhibitor; assay type: protein-complex assay
# [3] = target: T2, Geranylgeranyl transferase type I (Homo sapiens, UniProt P49354+P53609); assay: (§1) Inhibition of [1-3H]-GGPP incorporation into biotinylated K4B-Ras peptide by geranylgeranyl transferase in the presence of 5 mM ATP; assay type: protein-complex assay
# Outline: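 Scintillation proximity assay: GGPTase reaction of [1-3H]GGPP with a biotinylated peptide of the K4B-Ras C-terminus at several inhibitor concentrations. IC50 is the concentration cutting radiolabel incorporation by 50% relative to uninhibited controls. Values are the mean of at least two determinations.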
# [4] = target: T2, Geranylgeranyl transferase type I; assay: as §1; assay type: protein-complex assay; remark: listed apart in the source
# Outline: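 Scintillation proximity assay: GGPTase reaction of [1-3H]GGPP with a biotinylated peptide of the K4B-Ras C-terminus at several inhibitor concentrations. Values are the mean of at least two determinations.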
# [5] = target: T2, Geranylgeranyl transferase type I; assay: Inhibition of geranylgeranylation of C-terminal CAAX sequence of Rap 1a in PSN-1 cells; assay type: functional, cell-based
# Outline: (§2)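 PSN-1 cells; the read-out is inhibition of geranylgeranylation at the C-terminal CAAX sequence of Rap 1a, reported as EC50. Values are the mean of at least two determinations.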
# [6] = target: T1, Protein farnesyltransferase; assay: Displacement of radiolabeled farnesyl transferase inhibitor; assay type: protein-complex assay
# [7] = target: T1, Protein farnesyltransferase; assay: Inhibition of Farnesyl protein transferase radiolabel [1-3H] incorporation; assay type: protein-complex assay
# [8] = target: T2, Geranylgeranyl transferase type I; assay: Inhibition of geranylgeranylation of the C-terminal CAAX sequence of Rap 1a in PSN-1 cells; assay type: functional, cell-based; outline: as §2
IC50 [1] [nM],IC50 [2],IC50 [3] [nM],IC50 [4] [nM],EC50 [5] [nM],IC50 [6] [nM],IC50 [7] [nM],EC50 [8] [nM],Compound
6.8,7.95 nM,0.68,–,–,–,–,–,N#Cc1ccc(Cn2cncc2CN2CCN(C(=O)OCc3ccccc3Cl)CC2)cc1
3.1,4 nM and 27 nM,0.84,–,–,–,–,–,COc1ccccc1COC(=O)N1CCN(Cc2cncn2Cc2ccc(C#N)cc2)CC1
0.36,2.2 nM,0.16,–,–,–,–,18,N#Cc1ccc(Cn2cncc2CN2CCN(C(=O)OCc3ccccc3OC(F)(F)F)CC2)cc1
1.6,4.52 nM,0.32,–,–,–,–,71,CCOc1ccccc1COC(=O)N1CCN(Cc2cncn2Cc2ccc(C#N)cc2)CC1
5,8.67 nM,8.7,–,–,–,–,–,CCOc1ncccc1COC(=O)N1CCN(Cc2cncn2Cc2ccc(C#N)cc2)CC1
6.4,62.9 nM,–,9.1,–,–,–,–,Cc1ccccc1COC(=O)N1CCN(Cc2cncn2Cc2ccc(C#N)cc2)CC1
6.1,9.1 nM,0.32,–,–,–,–,–,COCc1ccccc1COC(=O)N1CCN(Cc2cncn2Cc2ccc(C#N)cc2)CC1

# Second part, the molecule before the results:
Compound,IC50 [1] [nM],IC50 [2],IC50 [3] [nM],IC50 [4] [nM],EC50 [5] [nM],IC50 [6] [nM],IC50 [7] [nM],EC50 [8] [nM]
N#Cc1ccc(Cn2cncc2CN2CCN(C(=O)OCc3cccc4c3OCO4)CC2)cc1,15.5,10.9 nM,19.8,–,–,–,–,–
COCc1ccccc1COC(=O)N1CCN(Cc2cnc(C)n2Cc2ccc(C#N)cc2)CC1,–,–,–,178,680,3.17,17,–
Cc1cccc(COC(=O)N2CCN(Cc3cncn3Cc3ccc(C#N)cc3)CC2)c1,34,166 nM,76,–,–,–,–,–
N#Cc1ccc(Cn2cncc2CN2CCN(C(=O)OCc3ccc4c(c3)OCO4)CC2)cc1,102,–,121,–,–,–,–,–
N#Cc1ccc(Cn2cncc2CN2CCN(C(=O)OCc3cccc(OC(F)(F)F)c3)CC2)cc1,13.4,12.1 nM,74,–,–,–,–,–
COc1ncccc1COC(=O)N1CCN(Cc2cncn2Cc2ccc(C#N)cc2)CC1,18,13 nM,48,–,–,–,–,–
Cc1ncc(CN2CCN(C(=O)OCc3ccccc3)CC2)n1Cc1ccc(C#N)cc1,19,–,789,–,–,–,–,–
N#Cc1ccc(Cn2cncc2CN2CCN(C(=O)OCc3ccccc3CC(F)(F)F)CC2)cc1,2.5,0.85 nM,4.82,–,–,–,–,50
CCOc1ccccc1COC(=O)N1CCN(Cc2cnc(C)n2Cc2ccc(C#N)cc2)CC1,1.5,1.13 nM,80,–,–,–,–,–
CS(=O)(=O)c1ccccc1COC(=O)N1CCN(Cc2cncn2Cc2ccc(C#N)cc2)CC1,99,–,18,–,–,–,–,–
Cc1ncc(CN2CCN(C(=O)OCc3ccccc3OC(F)(F)F)CC2)n1Cc1ccc(C#N)cc1,–,–,–,53,660,0.34,0.33,–
